# In ChEMBL document CHEMBL1147824, “Synthesis, biological activity, and DNA-damage profile of platinum-threading intercalator conjugates designed to target adenine” (J Med Chem, 2006):
# Tests used:
# HL-60 = assay: Cytotoxicity against human HL60 cell line by MTS assay; type: functional, cell-based
# How it was run: (§1)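 Cells kept at 37 °C in humidified 5% CO2/95% air and seeded at 700 cells/well (H460) or 27 500 cells/well (HL-60). Log-phase cells were exposed in triplicate to serial drug dilutions for 72 h; stocks in DMSO, PBS or DMF, final organic solvent under 0.1%. MTS/PMS added for 3 h, A490 read. IC50 from sigmoidal dose-response fit; mean of at least three experiments.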
# NCI-H460 = assay: Cytotoxicity against human H460 cell line by MTS assay; type: functional, cell-based; how it was run: as §1
SMILES,IC50 (HL-60),IC50 (NCI-H460)
CNC(=S)N(C)CCNc1c2ccccc2nc2ccccc12,11.5 µM,9.5 µM
CCNC(=O)NCCNC(=O)c1cccc2c(NCCN(C)/C(S)=N/C)c3ccccc3nc12,> 100 µM,> 100 µM
CCNC(=O)NCCCCNC(=O)c1cccc2c(NCCN(C)/C(S)=N/C)c3ccccc3nc12,> 100 µM,> 100 µM
C/N=C(\S)N(C)CCNc1c2ccccc2nc2c(C(=O)NCCNC(=O)Nc3ccccc3)cccc12,> 50 µM,31.9 µM
C/N=C(\S)N(C)CCNc1c2ccccc2nc2c(C(=O)NCCCCNC(=O)Nc3ccccc3)cccc12,0.39 µM,3.1 µM
C/N=C(\S)N(C)CCNc1c2ccccc2nc2c(C(=O)NCCN(C)C)cccc12,1.4 µM,2.2 µM
C/N=C(\S)N(C)CCNc1c2ccccc2nc2c(C(=O)NCCO)cccc12,27.4 µM,41.1 µM
C/N=C(\S)N(C)CCNc1c2ccccc2nc2c(C(=O)NCCOC(C)=O)cccc12,29.5 µM,17.6 µM
